Experimental data reported in ChEMBL document CHEMBL3612019, “Revisiting 1,3,4-Oxadiazol-2-ones: Utilization in the Development of ABHD6 Inhibitors” (Bioorg Med Chem, 2015).
Active and inactive are the calls of the source. The calls are words filed in the database; no cut-off is given here.

Legend:
Monoglyceride lipase = biological target: T1, Monoglyceride lipase (Homo sapiens, UniProt Q99685); test: Inhibition of human MAGL expressed in HEK293 cells pre-incubated for 10 mins before 2-AG substrate addition by HPLC method; assay type: cell-based
T1 sequence (Q99685 whole entry): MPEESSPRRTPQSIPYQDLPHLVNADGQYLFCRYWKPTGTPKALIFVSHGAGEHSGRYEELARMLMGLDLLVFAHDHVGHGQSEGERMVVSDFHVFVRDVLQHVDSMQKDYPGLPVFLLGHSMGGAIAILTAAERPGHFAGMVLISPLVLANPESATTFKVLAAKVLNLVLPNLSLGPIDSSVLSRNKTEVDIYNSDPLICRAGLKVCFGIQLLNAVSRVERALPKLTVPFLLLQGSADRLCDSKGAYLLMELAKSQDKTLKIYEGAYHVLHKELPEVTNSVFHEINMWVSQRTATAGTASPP
Summary of the method: (§1)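 Lysates of hMAGL-overexpressing HEK293 cells in 50 mM Tris–HCl pH 7.4 with 1 mM EDTA. After a 10 min preincubation with inhibitor or DMSO, 2-AG was added (final 50 µM) and incubated 10 min at 37 °C. The reaction was stopped and samples centrifuged. Arachidonic acid formation and 2-AG depletion were measured by HPLC. Replicates as for the FAAH assay.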

[1] = biological target: T2, Monoacylglycerol lipase ABHD6 (Homo sapiens) (UniProt Q9BV23); test: Inhibition of human ABHD6 expressed in HEK293 cells assessed as remaining enzyme activity by measuring reduction in glycerol production from 1-AG hydrolysis at 1 uM pre-incubated for 30 mins before 1-AG substrate addition and measured 90 mins post substrate addition by fluorescence method; assay type: cell-based
T2 sequence (whole entry): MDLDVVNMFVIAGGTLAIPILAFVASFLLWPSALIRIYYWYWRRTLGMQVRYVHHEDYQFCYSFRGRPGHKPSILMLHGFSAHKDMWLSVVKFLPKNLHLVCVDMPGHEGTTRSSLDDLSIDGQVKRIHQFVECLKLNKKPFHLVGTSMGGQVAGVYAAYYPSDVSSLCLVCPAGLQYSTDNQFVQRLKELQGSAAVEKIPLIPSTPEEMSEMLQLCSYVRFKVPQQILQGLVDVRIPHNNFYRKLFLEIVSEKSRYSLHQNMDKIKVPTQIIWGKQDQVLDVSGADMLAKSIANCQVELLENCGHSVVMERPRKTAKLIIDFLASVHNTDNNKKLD
Summary of the method: (§2)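 hABHD6-HEK293 lysates pretreated 30 min with DMSO or inhibitor, then given 1-AG (12.5 µM final). Glycerol release was followed kinetically by fluorescence (emission 590 nm). Blanks without lysate were subtracted. IC50 was taken at the 90 min time point by nonlinear fitting of dose–response curves.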

[2] = biological target: T3, Fatty-acid amide hydrolase 1 (Homo sapiens) (UniProt O00519); test: Inhibition of human FAAH expressed in COS7 cell membranes at 10 uM pre-incubated for 10 mins before [3H]-AEA substrate addition by liquid scintillation counting; conditions: COS-7
T3 sequence (whole entry): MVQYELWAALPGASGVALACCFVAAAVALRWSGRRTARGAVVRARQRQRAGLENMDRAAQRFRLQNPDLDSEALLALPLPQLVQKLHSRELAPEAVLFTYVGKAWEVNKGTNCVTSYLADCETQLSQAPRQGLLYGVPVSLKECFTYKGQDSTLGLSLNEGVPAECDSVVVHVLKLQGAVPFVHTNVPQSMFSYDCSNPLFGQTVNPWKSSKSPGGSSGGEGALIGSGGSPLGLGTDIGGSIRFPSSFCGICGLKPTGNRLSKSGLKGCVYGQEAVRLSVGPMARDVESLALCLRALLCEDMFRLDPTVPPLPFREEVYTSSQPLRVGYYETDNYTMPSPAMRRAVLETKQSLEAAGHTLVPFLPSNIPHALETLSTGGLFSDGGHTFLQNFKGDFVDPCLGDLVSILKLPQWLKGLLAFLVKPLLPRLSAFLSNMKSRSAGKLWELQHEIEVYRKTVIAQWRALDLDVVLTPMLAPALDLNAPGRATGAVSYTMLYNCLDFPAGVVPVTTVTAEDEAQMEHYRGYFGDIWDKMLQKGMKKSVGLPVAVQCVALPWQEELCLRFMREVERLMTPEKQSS

[3] = biological target: T4, Monoglyceride lipase (Homo sapiens) (UniProt Q99685); test: Inhibition of human MAGL expressed in HEK293 cells at 10 uM pre-incubated for 10 mins before 2-AG substrate addition by HPLC method; assay type: cell-based; summary of the method: as §1
T4 sequence (whole entry): T1 sequence (Q99685 whole entry)

[4] = biological target: T5, Lysophosphatidylserine lipase ABHD12 (Homo sapiens) (UniProt Q8N2K0); test: Inhibition of human ABHD12 expressed in HEK293 cells assessed as remaining enzyme activity at 1 uM pre-incubated for 10 mins before 2-AG substrate addition by HPLC method; assay type: cell-based
T5 sequence (whole entry): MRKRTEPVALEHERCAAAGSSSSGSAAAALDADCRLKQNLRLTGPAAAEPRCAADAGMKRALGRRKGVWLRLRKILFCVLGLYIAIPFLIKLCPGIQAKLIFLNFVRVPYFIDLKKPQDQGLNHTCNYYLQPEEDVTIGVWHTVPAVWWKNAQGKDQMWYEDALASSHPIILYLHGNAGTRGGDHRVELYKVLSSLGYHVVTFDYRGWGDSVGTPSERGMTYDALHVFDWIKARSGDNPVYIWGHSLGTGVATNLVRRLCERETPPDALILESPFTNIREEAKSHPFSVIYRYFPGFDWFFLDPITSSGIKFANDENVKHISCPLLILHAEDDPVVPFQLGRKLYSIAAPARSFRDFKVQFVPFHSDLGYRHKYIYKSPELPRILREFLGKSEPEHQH

[5] = biological target: T6, Monoacylglycerol lipase ABHD6 (Homo sapiens, UniProt Q9BV23); test: Inhibition of human ABHD6 expressed in HEK293 cells assessed as reduction in glycerol production from 1-AG hydrolysis pre-incubated for 30 mins before 1-AG substrate addition and measured 90 mins post substrate addition by fluorescence method; assay type: cell-based; summary of the method: as §2
T6 sequence (Q9BV23 whole entry): T2 sequence (whole entry)

[6] = biological target: T6, Monoacylglycerol lipase ABHD6; test: Inhibition of human ABHD6 expressed in HEK293 cells at 1 uM pre-incubated for 10 mins before 2-AG substrate addition followed by rapid 40 fold compound dilution measured after 10 mins by HPLC method; assay type: cell-based
[7] = biological target: T6, Monoacylglycerol lipase ABHD6; test: Inhibition of human ABHD6 expressed in HEK293 cells at 1 uM pre-incubated for 10 mins before 2-AG substrate addition followed by rapid 40 fold compound dilution measured after 30 mins by HPLC method; assay type: cell-based
[8] = biological target: T6, Monoacylglycerol lipase ABHD6; test: Inhibition of human ABHD6 expressed in HEK293 cells at 1 uM pre-incubated for 10 mins before 2-AG substrate addition followed by rapid 40 fold compound dilution measured after 60 mins by HPLC method; assay type: cell-based
[9] = biological target: T6, Monoacylglycerol lipase ABHD6; test: Inhibition of human ABHD6 expressed in HEK293 cells at 1 uM pre-incubated for 10 mins before 2-AG substrate addition followed by rapid 40 fold compound dilution measured after 90 mins by HPLC method; assay type: cell-based
[10] = biological target: T7, Fatty-acid amide hydrolase 1 (Homo sapiens, UniProt O00519); test: Inhibition of human FAAH expressed in COS7 cell membranes pre-incubated for 10 mins before [3H]-AEA substrate addition by liquid scintillation counting; design: species or system COS-7
T7 sequence (O00519 whole entry): T3 sequence (whole entry)

[11] = biological target: Cannabinoid receptor 1 (Rattus norvegicus) (UniProt P20272); conditions: Cerebellum, Membrane, 1 uM
Sequence of Cannabinoid receptor 1 (Rattus norvegicus) (P20272 whole entry): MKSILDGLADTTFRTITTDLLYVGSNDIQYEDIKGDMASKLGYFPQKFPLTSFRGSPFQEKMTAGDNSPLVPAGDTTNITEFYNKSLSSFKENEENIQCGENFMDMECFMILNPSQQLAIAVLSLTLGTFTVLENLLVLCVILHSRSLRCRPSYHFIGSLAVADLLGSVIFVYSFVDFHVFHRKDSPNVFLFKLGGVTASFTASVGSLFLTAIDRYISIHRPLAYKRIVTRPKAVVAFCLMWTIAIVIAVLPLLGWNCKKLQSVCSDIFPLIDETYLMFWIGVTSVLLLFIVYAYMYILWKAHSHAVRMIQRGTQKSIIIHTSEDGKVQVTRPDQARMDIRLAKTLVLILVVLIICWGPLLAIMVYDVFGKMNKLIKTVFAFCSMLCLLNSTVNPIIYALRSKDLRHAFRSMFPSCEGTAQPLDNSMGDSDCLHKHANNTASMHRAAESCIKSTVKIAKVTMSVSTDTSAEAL

Structure (SMILES)	Activity [1] [%]	inhibition [2]	inhibition [3]	inhibition [4]	inhibition [1]	also measured
COc1nn(Cc2ccc(Oc3ccccc3)cc2)c(=O)o1	77					pIC50 (Monoglyceride lipase; hek293): 6.4
COc1nn(Cc2cccc(C#N)c2)c(=O)o1	63	inactive	23%	inactive		
COc1nn(Cc2cccc(NC(=O)c3ccccc3)c2)c(=O)o1	79	inactive	48%	inactive		
COc1nn(Cc2ccc(CC(C)C)cc2)c(=O)o1					inactive	
COc1nn(Cc2ccc([N+](=O)[O-])cc2)c(=O)o1		18%	36%	inactive	inactive	
COc1nn(Cc2ccc(N)cc2)c(=O)o1		34%	23%	inactive	inactive	
CN(C(=O)Oc1nsnc1N1CCOCC1)C1CCCCCCC1		18%	inactive			pIC50 ([5]; hek293): 7.36; IC50 [6]: 0.0912 µM; IC50 [7]: 0.0871 µM; IC50 [8]: 0.0871 µM; IC50 [9]: 0.0933 µM
COc1nn(Cc2ccccc2[N+](=O)[O-])c(=O)o1	57	36%	43%	inactive		
COc1nn(Cc2cccc3ccccc23)c(=O)o1	64	35%	11%	inactive		
COc1nn(Cc2cccc(OCc3ccccc3)c2)c(=O)o1	53			inactive		IC50 ([10]; read-out: IC50): 1.51 µM; IC50 ([10]; read-out: pIC50 (converted)): 1.51 µM; IC50 (Monoglyceride lipase; read-out: IC50): 3.23 µM
COc1nn(Cc2ccccc2Oc2ccccc2)c(=O)o1	60		inactive			
COc1nn(Cc2cccc([N+](=O)[O-])c2)c(=O)o1	65	7%	32%	inactive		
CCOc1nn(Cc2cccc(N)c2)c(=O)o1		10%	15%	inactive	inactive	
COc1nn(Cc2cccc(Oc3ccccc3)c2)c(=O)o1	70					
COc1nn(Cc2cccc(Cl)c2)c(=O)o1	52	37%	43%	inactive		
COc1nn(Cc2ccc(C#N)cc2)c(=O)o1		inactive	25%	inactive	inactive	
COc1nn(Cc2ccc(OCc3ccccc3)cc2)c(=O)o1				inactive	inactive	IC50 ([10]; read-out: IC50): 0.41 µM; IC50 ([10]; read-out: pIC50 (converted)): 0.407 µM; IC50 (Monoglyceride lipase; read-out: IC50): 0.52 µM
COc1nn(Cc2ccc(-c3ccccc3)cc2)c(=O)o1					inactive	

Structure (SMILES)	Activity [1] [%]	inhibition [2]	inhibition [3]	inhibition [4]	inhibition [1]	also measured
COc1nn(Cc2ccccc2NC(C)=O)c(=O)o1		11%	3%	inactive	inactive	
COc1nn([C@@H](C)c2ccc(CC(C)C)cc2)c(=O)o1					inactive	
COc1nn(Cc2cccc(-c3ccccc3)c2)c(=O)o1					inactive	
COc1nn(Cc2cccc(NC(C)=O)c2)c(=O)o1		inactive	12%	inactive	inactive	
COc1nn(Cc2ccc(NC(C)=O)cc2)c(=O)o1		37%	16%	inactive	inactive	
COc1nn(Cc2ccccc2-c2ccccc2)c(=O)o1		23%	8%	inactive	inactive	
COc1nn(Cc2ccccc2N)c(=O)o1		8%	4%	inactive	inactive	
COc1nn(Cc2cccc(C(F)(F)F)c2)c(=O)o1		12%	48%	inactive		IC50 [5]: 0.87 µM
COc1nn(Cc2ccc(NC(=O)c3ccccc3)cc2)c(=O)o1	88			inactive		IC50 ([10]; read-out: IC50): 0.62 µM; IC50 ([10]; read-out: pIC50 (converted)): 0.617 µM; IC50 (Monoglyceride lipase; read-out: IC50): 0.56 µM
COc1cccc(Cn2nc(OC)oc2=O)c1	70	inactive	6%	inactive		
COC(=O)c1cccc(Cn2nc(OC)oc2=O)c1		20%	7%	inactive		IC50 [5]: 0.45 µM
COC(=O)c1ccc(Cn2nc(OC)oc2=O)cc1			15%	inactive	inactive	IC50 ([10]; read-out: IC50): 6.76 µM; IC50 ([10]; read-out: pIC50 (converted)): 6.76 µM
O=c1oc(Oc2ccccc2)nn1Cc1cccc([N+](=O)[O-])c1		38%		inactive		IC50 (Monoglyceride lipase; read-out: IC50): 3.31 µM; IC50 (Monoglyceride lipase; read-out: pIC50 (converted)): 3.24 µM; IC50 [5]: 0.13 µM
O=C(N1CCC(=C2c3ccc(Cl)cc3CCc3cccnc32)CC1)n1cncn1						IC50 ([10]; cos-7, read-out: IC50): 7.24 µM; IC50 (Monoglyceride lipase; hek293, read-out: IC50): 0.046 µM; IC50 ([5]; hek293): 1.78 µM
COc1nn(Cc2ccccc2NC(=O)c2ccccc2)c(=O)o1		inactive	inactive	inactive	inactive	
COc1nn(Cc2ccccc2)c(=O)o1	61	inactive	inactive			
COc1nn(Cc2ccc3ccccc3c2)c(=O)o1			inactive	inactive	inactive	IC50 ([10]; read-out: IC50): 3.98 µM; IC50 ([10]; read-out: pIC50 (converted)): 3.98 µM
Cc1c(C(=O)NN2CCCCC2)nn(-c2ccc(Cl)cc2Cl)c1-c1ccc(I)cc1						inhibition [11]: 38%
